Rows were chosen to be rich in hits. Some 2% of all compounds tested hit in one or more screens of this group.
MBD2 inh = inhibitors of MBD2 binding to methylated DNA, primary screen, biochemical, TR-FRET, DNA-binding domain, human. Methyl-CpG-binding domain protein 2 (Homo sapiens), Q9UBB5. MBD2 binding to methylated oligonucleotide. inhibition, % at 4.4 µM. actives 0.31% (n = 370,000); in the data active = inhibition above about 13%
LEDGF integ inh = blockers of LEDGF/p75-dependent integrase strand transfer – biochemical, TR-FRET, high throughput, primary screen; TR-FRET IN-LEDGF/p75 DNA integration, Eu/Cy5; inhibition, % at 3.7 µM; actives 0.64% (n = 370,000);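 active = inhibition above the screen-wide mean plus 3 SD, cut at about 13% in these data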;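 note: signal is the Cy5 over europium emission ratio at 671 and 618 nm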
UHRF1 binding = UHRF1 methylated DNA binding inhibitors, primary screen, counter-screen for MBD2 inhibitor project, biochemical, TR-FRET, human UHRF1, single concentration; E3 ubiquitin-protein ligase UHRF1 (Homo sapiens), Q96T88; UHRF1 binding to methylated oligo; inhibition, % at 4.4 µM; actives 0.75% (n = 370,000); AID 687016, 2013; in the data active = inhibition above about 21%;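 note: UHRF1 SRA domain binding a hemimethylated CpG hairpin DNA probe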
ASAP1 GAP inh = inhibitors of human ASAP1 ArfGAP activity, primary screen, biochemical, fluorescence polarization | inhibition, % at 16.5 µM | ASAP1-stimulated ARF1 GTP hydrolysis, GDP FP detection | actives 0.19% (n = 360,000); in the data active = inhibition above about 25%
Target sequence (Q9ULH1 325-724 limits assumed): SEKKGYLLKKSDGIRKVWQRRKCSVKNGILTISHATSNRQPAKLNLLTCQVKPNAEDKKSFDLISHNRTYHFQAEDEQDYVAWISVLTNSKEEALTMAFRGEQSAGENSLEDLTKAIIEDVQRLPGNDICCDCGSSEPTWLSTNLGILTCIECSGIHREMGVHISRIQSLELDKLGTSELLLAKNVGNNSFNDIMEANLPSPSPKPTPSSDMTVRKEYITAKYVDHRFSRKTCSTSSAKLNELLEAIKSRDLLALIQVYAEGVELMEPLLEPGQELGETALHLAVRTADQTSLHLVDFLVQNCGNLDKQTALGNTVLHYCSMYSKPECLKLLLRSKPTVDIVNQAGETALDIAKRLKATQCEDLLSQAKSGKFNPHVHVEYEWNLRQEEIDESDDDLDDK
ARFGAP1 inh = inhibitors of rat ARFGAP1 GAP activity, primary screen, biochemical, fluorescence polarization, GDP tracer | ADP-ribosylation factor GTPase-activating protein 1 (Rattus norvegicus), Q62848 | Arfgap1-stimulated ARF1 GTP hydrolysis, GDP FP detection | inhibition, % at 16.5 µM | actives 0.26% (n = 360,000);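 active = inhibition above a per-plate limit, mean inhibition of low control wells plus 3 SD, cut at about 25% in these data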
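System: truncated rat Arfgap1 GAP domain / Benchmarks: high control wells lacking Arfgap1, low control full reaction with DMSO / Times: compound-enzyme preincubation 20 min, reaction 120 min, detection 60 min, 25 °C / Repeats: one replicate per compound / Also added: human ARF1(Δ1-17)-GTP substrate / Measured by: Tracer-displacement fluorescence polarization with EDTA stop, 620/688 nm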
TCR CD3 inh = inhibitors of human TCR-CD3 interaction, primary screen, biochemical, fluorescence, TAMRA-labeled TCR probe; T-cell receptor (TCR); inhibition, % at 9.4 µM; actives 0.37% (n = 360,000); AID 651800, 2012; in the data active = inhibition above about 19%;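 note: recombinant mutant TCR 2C K166C tagged with TAMRA read by polarization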
Of the large screens only hits and unclear results are named; the others gave an inactive call.

Cc1cccc(NCc2cc(Cl)ccc2O)n1	none
O=C(NCc1cccnc1)C(=O)Nc1ccc([N+](=O)[O-])cc1	UHRF1 binding 22
NC(CSCc1cccc(Br)c1)C(=O)O (configuration not stated)	none
CCOc1ncccc1C(=O)N1CCN(C(=O)c2ccccc2)CC1	UHRF1 binding 21
O=C(COC(=O)[C@@H]1CCCN1S(=O)(=O)c1ccccc1F)Nc1ccc(OC(F)F)cc1	none
COc1ccc(OC)c(NC(=O)C(C)N2c3cccc4cccc(c34)S2(=O)=O)c1 (configuration not stated)	LEDGF integ inh 30
N=C1/C(=C/c2ccc(-c3cccc(C(=O)O)c3)o2)C(=O)N=C2SC=C(c3ccccc3)N12	LEDGF integ inh 24
Brc1ccc(CSc2nnc(SCc3ccccc3)s2)cc1	none (no result: ASAP1 GAP inh, ARFGAP1 inh, TCR CD3 inh)
Cc1ccc(C(C)C)cc1S(=O)(=O)Nc1ccncc1	UHRF1 binding 28
CCCCCC[C@H](CN(CCCC)S(C)(=O)=O)c1ccccc1	none (no result: ASAP1 GAP inh, ARFGAP1 inh, TCR CD3 inh)
CCOc1ccccc1/C=N/NC(=O)c1cccc(S(=O)(=O)N(CC)CC)c1	none
Cc1c(COC(=O)NC(C)C)c(COC(=O)NC(C)C)c2n1CS(=O)(=O)C2	UHRF1 binding 26.4
Cc1cc(C)cc(NC(=O)Nc2cc(-c3ccccc3)nn2C)c1	none
COCCNC(=O)C1CCC(=O)N(c2ccc(OC)cc2)C1c1ccc(OC)c(OC)c1 (configuration not stated)	UHRF1 binding 23
COc1ccc(-c2cc(NC(=O)Cc3c[nH]c4ccccc34)ccc2N(C)c2cccnc2)cc1F	none
COc1ccc(Cl)cc1NC(=O)CN(C)C(=O)c1cc(-c2ccncc2)nc2ccccc12	LEDGF integ inh 16
Cc1ccc(S(=O)(=O)Nc2ccc(Nc3nccn4c(-c5cccc(OC(F)(F)F)c5)cnc34)cc2)cc1	UHRF1 binding 90
COc1ccc(C(=O)NNC(=O)c2ccc3ccccc3c2)cc1	none
Cn1nc(Cc2n[nH]c(=S)n2C)c2ccccc2c1=O	UHRF1 binding 56.1
COC(=O)C1CN(Cc2cn(Cc3ccc(OC)cc3)nn2)CCS(=O)(=O)N1Cc1ccc(Cl)cc1 (configuration not stated)	none (no result: ASAP1 GAP inh, ARFGAP1 inh, TCR CD3 inh)
Cc1ccc(C)c(NC(=O)CCC(=O)N/N=C/c2ccc3c(c2)OCO3)c1	none
O=C(CN1C(=O)CC(c2ccccc2)S(=O)(=O)c2ccccc21)N1CCCCC1 (configuration not stated)	UHRF1 binding 24
CCOC(=O)C1CCN(C2CC(=O)N(c3ccc(OCC)cc3)C2=O)CC1 (configuration not stated)	none
CN(CC1CCCN(CCc2ccc(Cl)cc2)C1)C(=O)c1ccco1 (configuration not stated)	none
O=C(CN1CCN(S(=O)(=O)c2ccc(F)cc2)CC1)c1ccc(O)c(O)c1	none
COc1ccc(CNc2ncc(-c3cccc([N+](=O)[O-])c3)n2C)c(OC)c1OC	none
CCOC(=O)Cc1nn(C)c(=O)c2ccccc12	UHRF1 binding 26.1
O=C(CCc1c[nH]c2ccccc12)OCc1ccc(Br)cc1	none
C[C@H](CO)N1C[C@H](C)[C@@H](CN(C)Cc2ccc(Cl)c(Cl)c2)Oc2c(NS(=O)(=O)c3ccc(F)cc3)cccc2C1=O	ASAP1 GAP inh 31
COc1ccc(NC(=O)CSc2nnc(-c3ccco3)n2N)cc1Cl	UHRF1 binding 22.5

Screens: PubChem, The Scripps Research Institute Molecular Screening Center
